In data set [1] the test system is C-33-A. The experiment in a line: Antiproliferative activity against human C33A cells assessed as reduction in cell viability after 24 hrs by CellTiter-Glo assay. It counts as functional, cell-based. The method in brief: (§1)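 ATP-based luminescent viability readout. Cells were grown in DMEM with 10% FBS, 2 mM L-glutamine and penicillin-streptomycin at 37 °C, 5% CO2. 2 × 10^4 cells/well were seeded, then exposed the next day to 0–40 μM for 24, 48 or 72 h. % viability = 100 × treated/control. IC50 was fitted from a sigmoid dose-response curve. Run at least three times in quadruplicate; mean ± SEM.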
On the technique in general: Cellular ATP, detected with luciferase, serves as a proxy for viable cell number.

Data set [2] has as its system SiHa. Description: Cell cycle arrest in human SiHa cells assessed as decrease in accumulation at S phase at 4 uM incubated up to 72 hrs by propidium iodide staining based flow cytometric analysis. It counts as functional. The method in brief: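 Cells in DMEM with 10% FBS, 2 mM L-glutamine, pen-strep, 37 °C, 5% CO2; seeded and left overnight, then treated at 4 μM with DMSO as control. Harvested by trypsin at 24, 48 or 72 h, fixed in chilled 70% ethanol 30 min on ice, RNase A (1 mg/mL) 30 min at room temperature, PI (20 μg/mL). Flow cytometry, ≥10 000 events, G0/G1, S, G2/M fractions; mean ± SEM.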
Background: A flow cytometer gives signals particle by particle.

Data set [3] deals with Casein kinase II subunit alpha (Homo sapiens) (UniProt P68400). The experiment in a line: Inhibition of CK2alpha in human C33A cells at 2 to 4 uM after 48 hrs by Western blot analysis. Format: cell-based. The settings on record: C-33-A. The method in brief:
(§2)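 Cells were seeded at 1 × 10^6 per 100 mm dish and treated next day with 2 or 4 μM for 48 h. They were trypsinised, PBS-washed and lysed in RIPA with protease inhibitors. Equal protein was run on SDS-PAGE and transferred to PVDF. Primary antibodies were used at 1:500, with BSA 3% for blocking and antibodies for CK2α, Rb and pRb, otherwise 5% milk in TBST. HRP secondary at 1:2000, chemiluminescence detection.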

Data set [4] deals with Ca-Ski. The experiment in a line: Induction of apoptosis in human CaSki cells assessed as late apoptotic cells at 4 uM after 48 hrs by Annexin V-FITC/PI double staining based flow cytometric analysis (reference value: 9.1%). It counts as functional.
In data set [5] the target is Protein E6 (human papillomavirus 18) (UniProt P06463). Description: Inhibition of Human papillomavirus type18 derived E6 in human HeLa cells assessed as increase in p21 protein expression at 2 to 4 uM after 48 hrs by Western blot analysis. Format: cell-based. In short, it runs like this: as §2
(In general: Immunoblotting shows a protein as a band on a membrane.)

The test system of data set [6] is Ca-Ski. Description: Induction of apoptosis in human CaSki cells assessed as early apoptotic cells at 4 uM after 24 hrs by Annexin V-FITC/PI double staining based flow cytometric analysis (reference value: 12.2%). It counts as functional.
For data set [7], the system named is C-33-A. The experiment in a line: Induction of apoptosis in human C33A cells assessed as viable cells at 4 uM after 24 hrs by Annexin V-FITC/PI double staining based flow cytometric analysis (reference value: 93.3%). The settings on record: read-out: Activity. Format: functional.
Data set [8] has as its system HeLa. Description: Cell cycle arrest in human HeLa cells assessed as accumulation at Sub G1 phase at 4 uM after 72 hrs by propidium iodide staining based flow cytometric analysis (reference value: 3.5%). It counts as functional. In short, it runs like this:
(§3)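 Cells in DMEM/10% FBS at 37 °C, 5% CO2 were given 4 μM for 24, 48 or 72 h, with DMSO as control. After trypsinization they were fixed in chilled 70% ethanol on ice for 30 min, treated with RNase A (1 mg/mL) for 30 min at room temperature, and stained with PI (20 μg/mL). At least 10 000 events were read by flow cytometry to give sub-G1, G0/G1, S and G2/M fractions; mean ± SEM.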

The target in data set [9] is Protein E6 (human papillomavirus 18) (UniProt P06463). The experiment in a line: Inhibition of Human papillomavirus type18 derived E6 in human HeLa cells assessed as increase in p53 protein expression at 2 to 4 uM after 48 hrs by Western blot analysis. Format: cell-based. In short, it runs like this: as §2
The subject of data set [10] is HeLa. The experiment in a line: Induction of apoptosis in human HeLa cells assessed as apoptotic cells at 4 uM after 48 hrs by Annexin V-FITC/PI double staining based flow cytometric analysis (reference value: 19.3%). Format: functional.
Data set [11] concerns Ca-Ski. Description: Cell cycle arrest in human CaSki cells assessed as accumulation at G2/M phase at 4 uM after 72 hrs by propidium iodide staining based flow cytometric analysis (reference value: 15.2%). It counts as functional.
For data set [12], the system named is C-33-A. Description: Cell cycle arrest in human C33A cells assessed as increase in p53 protein expression at 2 to 4 uM after 48 hr by Western lot analysis. It counts as functional, cell-based. The method in brief:
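Western blot. 1 × 10^6 cells were seeded per 100 mm dish and exposed the next day to 2 or 4 μM for 48 h. Cells were trypsinized and lysed in RIPA buffer with protease inhibitors. Equal protein was run on SDS-PAGE and transferred to PVDF, which was blocked in 5% milk/TBST. Anti-p53 and anti-p21 (also GAPDH) were used at 1:500 and HRP secondary at 1:2000; chemiluminescent detection.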

Data set [13] concerns the target T1, Protein E7 (Human papillomavirus 16) (UniProt P03129).
T1 sequence (whole entry): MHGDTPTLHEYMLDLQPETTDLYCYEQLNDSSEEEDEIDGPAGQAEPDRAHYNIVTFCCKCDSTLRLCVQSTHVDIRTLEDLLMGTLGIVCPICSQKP
The experiment in a line: Inhibition of Human papillomavirus type16 derived E7 in human SiHa cells assessed as decrease in phosphorylation of Rb at 2 to 4 uM after 48 hrs by Western blot analysis. Format: cell-based. In short, it runs like this: as §2

The target in data set [14] is Protein E6 (Human papillomavirus 16) (UniProt P03126). The experiment in a line: Inhibition of Human papillomavirus type16 derived E6 in human CaSki cells assessed as increase in p21 protein expression at 2 to 4 uM after 48 hrs by Western blot analysis. It counts as cell-based. The following applies: Ca-Ski. In short, it runs like this:
as §2

The subject of data set [15] is Ca-Ski. The experiment in a line: Antiproliferative activity against human CaSki cells assessed as reduction in cell viability after 24 hrs by CellTiter-Glo assay. It counts as functional, cell-based. In short, it runs like this:
as §1

In data set [16] the test system is HeLa. The experiment in a line: Cell cycle arrest in human HeLa cells assessed as accumulation at G2/M phase at 4 uM after 24 hrs by propidium iodide staining based flow cytometric analysis (reference value: 16.4%). It counts as functional. The method in brief: as §3
Data set [17] concerns Ca-Ski. The experiment in a line: Induction of apoptosis in human CaSki cells assessed as viable cells at 4 uM after 48 hrs by Annexin V-FITC/PI double staining based flow cytometric analysis (reference value: 81.6%). It counts as functional. The settings on record: read-out: Activity.
In data set [18] the test system is SiHa. Description: Cell cycle arrest in human SiHa cells assessed as accumulation at G0/G1 phase at 4 uM after 48 hrs by propidium iodide staining based flow cytometric analysis (reference value: 72.7%). Format: functional. The method in brief: as §3
The target of data set [19] is T1, Protein E7 (Human papillomavirus 16). Description: Inhibition of Human papillomavirus type16 derived E7 in human SiHa cells assessed as decrease in cyclin-D1 protein expression at 2 to 4 uM after 48 hrs by Western blot analysis. Format: cell-based. In short, it runs like this: as §2
Data set [20] relates to SiHa. Description: Effect on total-Rb in human SiHa cells assessed decrease in Rb protein level at 2 to 4 uM after 48 hrs by Western blot analysis. Format: ADME, cell-based. The method in brief: as §2
Data set [21] addresses Casein kinase II subunit alpha (Homo sapiens) (UniProt P68400). Description: Inhibition of CK2alpha in human SiHa cells at 2 to 4 uM after 48 hrs by Western blot analysis. It counts as cell-based. The method in brief: as §2
The target of data set [22] is T1, Protein E7 (Human papillomavirus 16). Description: Inhibition of Human papillomavirus type16 derived E7 in human CaSki cells assessed as decrease in phosphorylation of Rb at 2 to 4 uM after 48 hrs by Western blot analysis. The settings on record: Ca-Ski. Format: cell-based. The method in brief:
as §2

Consider one compound from ChEMBL document CHEMBL4602675, “The Marine Natural Product Manzamine A Inhibits Cervical Cancer by Targeting the SIX1 Protein” (J Nat Prod, 2020).

Active and inactive are the calls of the source. The calls are words filed in the database; no cut-off is given here.

Protein E6 (human papillomavirus 18), sequence (P06463 whole entry): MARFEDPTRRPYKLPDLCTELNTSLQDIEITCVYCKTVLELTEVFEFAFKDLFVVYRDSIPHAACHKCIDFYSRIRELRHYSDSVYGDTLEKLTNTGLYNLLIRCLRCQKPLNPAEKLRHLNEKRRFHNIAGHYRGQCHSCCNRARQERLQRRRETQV
Casein kinase II subunit alpha (Homo sapiens), sequence (P68400 whole entry, looked up): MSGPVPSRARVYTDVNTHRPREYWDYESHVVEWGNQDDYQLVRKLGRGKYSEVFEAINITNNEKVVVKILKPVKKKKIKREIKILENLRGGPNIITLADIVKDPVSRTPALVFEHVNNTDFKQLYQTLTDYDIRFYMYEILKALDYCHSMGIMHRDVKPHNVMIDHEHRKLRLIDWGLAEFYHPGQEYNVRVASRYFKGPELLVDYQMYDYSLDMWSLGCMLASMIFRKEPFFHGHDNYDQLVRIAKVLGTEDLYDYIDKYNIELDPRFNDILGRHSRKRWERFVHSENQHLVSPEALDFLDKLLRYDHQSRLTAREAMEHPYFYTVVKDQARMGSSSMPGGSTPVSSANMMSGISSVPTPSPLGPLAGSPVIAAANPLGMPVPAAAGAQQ
Protein E6 (Human papillomavirus 16), sequence (P03126 whole entry): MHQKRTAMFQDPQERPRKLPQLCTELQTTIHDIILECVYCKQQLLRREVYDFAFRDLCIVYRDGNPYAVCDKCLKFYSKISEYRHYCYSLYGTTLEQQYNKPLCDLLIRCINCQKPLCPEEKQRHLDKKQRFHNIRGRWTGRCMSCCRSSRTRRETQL

What is called IC50 is the concentration that gives 50% inhibition. On to `O[C@]12C=C(c3nccc4c3[nH]c3ccccc34)[C@@H]3CCN(CCCC/C=C\CC1)C[C@@]31C[C@@H]3/C=C\CCCCN3[C@H]12` [MANZAMINE A], for which the IC50 worked out at 5.2 µM in data set [1] and 33.6 µM in data set [15]. Further, in data set [2], the result was Active. The inhibition result in data set [3], in [9], in [13], in [14], in data set [19] and in [21] was “Active” throughout. In addition, the inhibition result in [22] was “Active”. Also, the Activity is recorded as 7.8% in [4]; 16.9% in [6]; 24.3% in data set [8]; 75.9% in [10]; 10.2% in data set [11]; 13.8% in data set [16]. Also, the Activity in data set [18] is listed as 86.4%; in data set [20], “Toxic”. Also, in data set [5], the inhibition entry is “inactive”. The viability at 4 µM in [7] came to 72.7%; in data set [17] it was 76.9%. In addition, in data set [12], the result was inactive.
